Measured values as given in publication PMC4195389 (Journal of the American Chemical Society, 2014).

Assays:
[1] = tested on: HCT116N cells (MMR-proficient) and HCT116O cells (MMR-deficient); assay type: cell-based
[2] = tested on: HCT116N and HCT116O cells; assay: MTT cytotoxicity assay; assay type: cell-based; conditions: 72 h
Method in brief: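 HCT116N and HCT116O cells are seeded at 50,000 cells/well in 96-well format and exposed to test compound for 72 h. MTT labelling follows for 4 h at 37 °C under 5% CO2, and formazan is dissolved in acidified SDS. The read-out is A570 minus A690 background. Percent viability is formazan of treated over untreated cells. Differential cytotoxicity is the difference in percent viability between the two lines.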

[3] = Metalloinsertor pH titrations; assay type: physicochemical; conditions: chrysi immine proton; ambient temperature, 0.1 M NaCl; racemic mixtures
Method in brief: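 Test compound at 25 μM in 0.1 M NaCl is titrated from about pH 4.5 to 10.5 and back with 6 mM NaOH or 10 mM HCl, with pH followed by electrode. A UV-vis spectrum is recorded after each addition. Absorbance at one strongly changing wavelength is plotted against pH, and pKa is taken from the inflection of the sigmoid. Values from three separate experiments are pooled and averaged.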

[4] = tested on: DNA hairpin 5′-[…]-3′ with CC mismatch; assay: Covalent DNA binding assay; conditions: 30 min at 37 °C; neutral phosphate buffer or 5 mM glutathione
[5] = tested on: HCT116N cells (MMR-proficient); assay: Cell death mode flow cytometry assay; assay type: cell-based; conditions: 72 h
Method in brief: (§1)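 HCT116 cells, grown in RPMI 1640 with 10% FBS, glutamine, non-essential amino acids, pyruvate, penicillin/streptomycin and 400 μg/mL G418 at 37 °C under 5% CO2, are exposed to test compound (0–0.5 μM) for 72 h. They are then trypsinized, washed in cold PBS, pelleted and resuspended in PBS at 10^6 cells/mL. Staining is 30 min with propidium iodide (1 μg/mL final) plus YO-PRO-1 (50 nM final). Flow-cytometry events are gated as live, apoptotic, necrotic or dead.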

[6] = tested on: HCT116O cells (MMR-deficient); assay: Cell death mode flow cytometry assay; assay type: cell-based; conditions: 72 h
Method in brief: as §1

[7] = tested on: matched sites in the DNA duplex; assay: Binding competition gels with [Rh; conditions: competition with 4 μM [Rh(bpy)2(phi)]3+; up to 1:15 DNA:complex; data not shown
[8] = tested on: 36-mer DNA duplex containing a CC mismatch; assay type: binding

Row | Compound | optimal concentration for differential cytotoxicity [2] [nM] | concentration required for optimal differential activity [1] [µM] | pKa [3] | differential inhibition (difference in %BrdU incorporation between HCT116N and HCT116O cells) [1] [%] | also measured
1 | N.N.[Cl][Pt][Cl] [cisplatin, cis-diamminedichloroplatinum, reference compound] | – | – | – | – | concentration required for optimal biological activity [1]: 6 μM
2 | [Rh(HDPA)2(chrysi)]^3+ [reference compound] | 25000 | 10 | – | – | –
3 | [Rh(chrysi)(phen)(DPE)]Cl2 [[Rh(chrysi)(phen)(DPE)]^2+] | 6000 | 3 | 8.7 ± 0.2 | 55 ± 2 | –
4 | [Rh(chrysi)(phen)(PPE)]Cl2 [[Rh(chrysi)(phen)(PPE)]^2+] | 720 | 1 | 8.9 ± 0.4 | 53 ± 7 | covalent DNA binding [4]: no covalent DNA binding
5 | [Rh(chrysi)(phen)(PPO)]Cl2 [[Rh(chrysi)(phen)(PPO)]^2+] | 320 | 0.3 | 8.3 ± 0.3 | 62 ± 2 | live cells ([5]; 0.2 μM): 57 ± 7%; cells in the apoptotic region ([5]; following metalloinsertor treatment): 25 ± 7%; mode of cell death ([6]; 0.2 or 0.5 μM, HCT116O versus HCT116N): induces necrosis preferentially in the MMR-deficient HCT116O cell line; live cells ([6]; HCT116O, 0.2 μM): 28 ± 6%; necrotic cells ([6]; HCT116O, 0.2 μM): 13 ± 2%; cells in the apoptotic region ([6]; HCT116O, following metalloinsertor treatment): 17 ± 7%
6 | [Rh(chrysi)(phen)(PyOctanol)]Cl2 [[Rh(chrysi)(phen)(PyOctanol)]^2+] | 480 | – | – | – | –
7 | Δ-[Rh(chrysi)(phen)(DPE)]^2+ | – | – | – | – | binding at matched sites [7]: no binding at matched sites; lower binding affinity for mismatched DNA as compared to Δ-[Rh(bpy)2(chrysi)]3+ [8]: ~5 fold
8 | Λ-[Rh(chrysi)(phen)(DPE)]^2+ | – | – | – | – | binding at matched sites [7]: no binding at matched sites
